From ChEMBL document CHEMBL4316629, “Discovery of 1,3-diphenyl-1H-pyrazole derivatives containing rhodanine-3-alkanoic acid groups as potential PTP1B inhibitors” (Bioorg Med Chem Lett, 2019) come the findings set out here.

The target in experiment [1] is T1, Tyrosine-protein phosphatase non-receptor type 11 (Homo sapiens, UniProt Q06124).
T1 sequence (Q06124 whole entry): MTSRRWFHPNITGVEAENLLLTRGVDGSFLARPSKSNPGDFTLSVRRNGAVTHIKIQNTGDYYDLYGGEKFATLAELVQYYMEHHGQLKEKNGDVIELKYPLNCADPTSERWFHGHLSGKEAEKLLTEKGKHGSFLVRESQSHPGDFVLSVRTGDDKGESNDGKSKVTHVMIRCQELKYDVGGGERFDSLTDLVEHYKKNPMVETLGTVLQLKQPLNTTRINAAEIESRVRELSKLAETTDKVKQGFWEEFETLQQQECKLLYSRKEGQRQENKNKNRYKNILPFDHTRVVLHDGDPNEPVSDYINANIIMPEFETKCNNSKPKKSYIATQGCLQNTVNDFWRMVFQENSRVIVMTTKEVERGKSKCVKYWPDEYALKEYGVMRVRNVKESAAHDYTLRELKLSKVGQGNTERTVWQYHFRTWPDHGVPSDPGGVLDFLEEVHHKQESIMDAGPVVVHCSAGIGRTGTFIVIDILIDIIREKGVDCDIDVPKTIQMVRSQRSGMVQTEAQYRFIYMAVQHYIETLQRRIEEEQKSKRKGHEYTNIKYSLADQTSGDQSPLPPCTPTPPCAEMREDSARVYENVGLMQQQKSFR
The experiment in a line: Inhibition of SHP2 (unknown origin) using pNPP as substrate. Summed up:
(§1)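 Same pNPP-substrate phosphatase assay as for PTP1B, applied for selectivity. Compounds were first screened at 20 μg/mL, then tested over a dose range. IC50 was obtained by regression analysis and reported as mean ± SD of three replications. Oleanolic acid served as the positive control.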

The target in experiment [2] is Receptor-type tyrosine-protein phosphatase F (Homo sapiens) (UniProt P10586). The experiment in a line: Inhibition of LAR (unknown origin) at 20 ug/ml using pNPP as substrate. A digest of the protocol:
(§2)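 Single-point screen at 20 µg/mL of compound against each phosphatase (LAR, SHP-1, SHP-2), with pNPP hydrolysis as the read-out.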

Another experiment is filed under the species Homo sapiens. The experiment in a line: Selectivity index, ratio of IC50 for inhibition of TCPTP (unknown origin) using pNPP as substrate to IC50 for inhibition of PTP1B (unknown origin) using pNPP as substrate. Summed up: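 Both TCPTP and PTP1B IC50 values were measured by the same pNPP hydrolysis assay, derived by regression from triplicate dose-response data. The index is the TCPTP IC50 divided by the PTP1B IC50.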

In experiment [3] the target is T2, Tyrosine-protein phosphatase non-receptor type 6 (Homo sapiens, UniProt P29350). The experiment in a line: Inhibition of SHP1 (unknown origin) using pNPP as substrate. Summed up: as §1
T2 sequence (P29350 whole entry): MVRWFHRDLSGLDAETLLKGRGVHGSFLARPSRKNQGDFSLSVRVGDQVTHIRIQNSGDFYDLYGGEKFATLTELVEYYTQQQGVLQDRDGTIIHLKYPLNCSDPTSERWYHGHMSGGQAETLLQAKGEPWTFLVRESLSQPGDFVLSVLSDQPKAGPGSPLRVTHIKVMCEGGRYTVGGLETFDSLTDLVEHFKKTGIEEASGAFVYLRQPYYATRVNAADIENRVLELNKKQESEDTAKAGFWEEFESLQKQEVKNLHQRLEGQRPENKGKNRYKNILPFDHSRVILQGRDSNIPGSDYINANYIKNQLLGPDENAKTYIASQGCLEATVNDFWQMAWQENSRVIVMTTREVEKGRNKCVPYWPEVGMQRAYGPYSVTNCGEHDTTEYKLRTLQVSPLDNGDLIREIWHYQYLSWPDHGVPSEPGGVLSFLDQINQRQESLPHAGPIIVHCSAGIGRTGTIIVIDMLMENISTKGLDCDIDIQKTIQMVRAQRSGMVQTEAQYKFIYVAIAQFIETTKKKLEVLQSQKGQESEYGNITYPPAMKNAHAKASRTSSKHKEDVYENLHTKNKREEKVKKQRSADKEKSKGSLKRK
For experiment [4], the target named is T3, M-phase inducer phosphatase 2 (Homo sapiens, UniProt P30305).
T3 sequence (P30305 whole entry): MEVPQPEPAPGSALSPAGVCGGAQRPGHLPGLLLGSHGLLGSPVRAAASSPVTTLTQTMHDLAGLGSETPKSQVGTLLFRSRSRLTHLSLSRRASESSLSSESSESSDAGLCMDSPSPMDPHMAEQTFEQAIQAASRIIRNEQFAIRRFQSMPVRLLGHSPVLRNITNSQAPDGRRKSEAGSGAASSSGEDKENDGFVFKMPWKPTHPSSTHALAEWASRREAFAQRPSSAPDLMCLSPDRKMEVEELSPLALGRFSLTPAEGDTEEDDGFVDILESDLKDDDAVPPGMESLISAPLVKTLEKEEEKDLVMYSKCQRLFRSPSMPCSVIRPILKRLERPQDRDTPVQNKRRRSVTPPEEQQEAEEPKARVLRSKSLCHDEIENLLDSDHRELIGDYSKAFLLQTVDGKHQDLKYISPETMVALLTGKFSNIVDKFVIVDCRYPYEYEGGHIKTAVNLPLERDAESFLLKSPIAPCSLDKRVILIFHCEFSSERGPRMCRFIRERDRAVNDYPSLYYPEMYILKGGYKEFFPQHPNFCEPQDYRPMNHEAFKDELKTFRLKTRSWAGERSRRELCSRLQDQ
The experiment is described as follows: Inhibition of CDC25B (unknown origin) using pNPP as substrate. Summed up: as §1

For experiment [5], the target named is T4, Tyrosine-protein phosphatase non-receptor type 2 (Homo sapiens, UniProt P17706).
T4 sequence (P17706 whole entry): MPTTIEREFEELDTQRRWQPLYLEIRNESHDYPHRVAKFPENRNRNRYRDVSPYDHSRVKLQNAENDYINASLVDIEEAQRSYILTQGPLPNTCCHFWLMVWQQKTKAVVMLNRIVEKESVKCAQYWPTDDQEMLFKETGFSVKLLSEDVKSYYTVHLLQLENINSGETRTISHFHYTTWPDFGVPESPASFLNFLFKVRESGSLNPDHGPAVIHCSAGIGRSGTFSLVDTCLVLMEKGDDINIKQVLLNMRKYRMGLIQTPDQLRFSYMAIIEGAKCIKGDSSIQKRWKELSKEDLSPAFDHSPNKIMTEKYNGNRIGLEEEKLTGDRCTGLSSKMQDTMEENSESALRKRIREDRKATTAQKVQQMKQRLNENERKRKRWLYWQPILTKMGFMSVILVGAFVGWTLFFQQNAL
The experiment is described as follows: Inhibition of TCPTP (unknown origin) using pNPP as substrate.

Experiment [6] concerns the target T5, Tyrosine-protein phosphatase non-receptor type 1 (Homo sapiens, UniProt P18031).
T5 sequence (P18031 whole entry): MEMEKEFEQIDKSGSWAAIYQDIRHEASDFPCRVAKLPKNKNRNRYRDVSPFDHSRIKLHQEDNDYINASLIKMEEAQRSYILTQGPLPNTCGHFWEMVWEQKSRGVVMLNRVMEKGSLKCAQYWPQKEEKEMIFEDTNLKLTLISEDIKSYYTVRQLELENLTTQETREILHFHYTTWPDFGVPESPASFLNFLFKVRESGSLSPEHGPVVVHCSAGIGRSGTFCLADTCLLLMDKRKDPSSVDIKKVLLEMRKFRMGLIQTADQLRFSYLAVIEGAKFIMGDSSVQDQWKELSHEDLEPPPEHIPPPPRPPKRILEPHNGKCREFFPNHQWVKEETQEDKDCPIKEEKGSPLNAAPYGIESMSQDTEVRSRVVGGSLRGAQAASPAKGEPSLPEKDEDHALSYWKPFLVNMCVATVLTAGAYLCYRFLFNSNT
The experiment is described as follows: Inhibition of PTP1B (unknown origin) using pNPP as substrate.

The target in experiment [7] is T6, Tyrosine-protein phosphatase non-receptor type 11 (Homo sapiens) (UniProt Q06124).
T6 sequence (whole entry): T1 sequence (Q06124 whole entry)
The experiment is described as follows: Inhibition of SHP2 (unknown origin) at 20 ug/ml using pNPP as substrate. Summed up:
as §2

The target in experiment [8] is T2, Tyrosine-protein phosphatase non-receptor type 6. The experiment is described as follows: Inhibition of SHP1 (unknown origin) at 20 ug/ml using pNPP as substrate. A digest of the protocol: as §2
Experiment [9] has as its target T5, Tyrosine-protein phosphatase non-receptor type 1. The experiment in a line: Competitive type inhibition of PTP1B (unknown origin) using pNPP as substrate by Lineweaver-Burk plot analysis.
For experiment [10], the target named is T7, Tyrosine-protein phosphatase non-receptor type 1 (Homo sapiens) (UniProt P18031).
T7 sequence (whole entry): T5 sequence (P18031 whole entry)
The experiment in a line: Time dependent inhibition of PTP1B (unknown origin) using pNPP as substrate.

The IC50 is the concentration needed to halve the response being measured. Broadly, the Ki is the dissociation constant of the complex between target and ligand, obtained from inhibition or displacement. High values mean weaker binding, low ones tighter binding.

Active and inactive are the calls of the source. The rule behind the calls is not given here.

Sequence of Receptor-type tyrosine-protein phosphatase F (Homo sapiens) (P10586 whole entry): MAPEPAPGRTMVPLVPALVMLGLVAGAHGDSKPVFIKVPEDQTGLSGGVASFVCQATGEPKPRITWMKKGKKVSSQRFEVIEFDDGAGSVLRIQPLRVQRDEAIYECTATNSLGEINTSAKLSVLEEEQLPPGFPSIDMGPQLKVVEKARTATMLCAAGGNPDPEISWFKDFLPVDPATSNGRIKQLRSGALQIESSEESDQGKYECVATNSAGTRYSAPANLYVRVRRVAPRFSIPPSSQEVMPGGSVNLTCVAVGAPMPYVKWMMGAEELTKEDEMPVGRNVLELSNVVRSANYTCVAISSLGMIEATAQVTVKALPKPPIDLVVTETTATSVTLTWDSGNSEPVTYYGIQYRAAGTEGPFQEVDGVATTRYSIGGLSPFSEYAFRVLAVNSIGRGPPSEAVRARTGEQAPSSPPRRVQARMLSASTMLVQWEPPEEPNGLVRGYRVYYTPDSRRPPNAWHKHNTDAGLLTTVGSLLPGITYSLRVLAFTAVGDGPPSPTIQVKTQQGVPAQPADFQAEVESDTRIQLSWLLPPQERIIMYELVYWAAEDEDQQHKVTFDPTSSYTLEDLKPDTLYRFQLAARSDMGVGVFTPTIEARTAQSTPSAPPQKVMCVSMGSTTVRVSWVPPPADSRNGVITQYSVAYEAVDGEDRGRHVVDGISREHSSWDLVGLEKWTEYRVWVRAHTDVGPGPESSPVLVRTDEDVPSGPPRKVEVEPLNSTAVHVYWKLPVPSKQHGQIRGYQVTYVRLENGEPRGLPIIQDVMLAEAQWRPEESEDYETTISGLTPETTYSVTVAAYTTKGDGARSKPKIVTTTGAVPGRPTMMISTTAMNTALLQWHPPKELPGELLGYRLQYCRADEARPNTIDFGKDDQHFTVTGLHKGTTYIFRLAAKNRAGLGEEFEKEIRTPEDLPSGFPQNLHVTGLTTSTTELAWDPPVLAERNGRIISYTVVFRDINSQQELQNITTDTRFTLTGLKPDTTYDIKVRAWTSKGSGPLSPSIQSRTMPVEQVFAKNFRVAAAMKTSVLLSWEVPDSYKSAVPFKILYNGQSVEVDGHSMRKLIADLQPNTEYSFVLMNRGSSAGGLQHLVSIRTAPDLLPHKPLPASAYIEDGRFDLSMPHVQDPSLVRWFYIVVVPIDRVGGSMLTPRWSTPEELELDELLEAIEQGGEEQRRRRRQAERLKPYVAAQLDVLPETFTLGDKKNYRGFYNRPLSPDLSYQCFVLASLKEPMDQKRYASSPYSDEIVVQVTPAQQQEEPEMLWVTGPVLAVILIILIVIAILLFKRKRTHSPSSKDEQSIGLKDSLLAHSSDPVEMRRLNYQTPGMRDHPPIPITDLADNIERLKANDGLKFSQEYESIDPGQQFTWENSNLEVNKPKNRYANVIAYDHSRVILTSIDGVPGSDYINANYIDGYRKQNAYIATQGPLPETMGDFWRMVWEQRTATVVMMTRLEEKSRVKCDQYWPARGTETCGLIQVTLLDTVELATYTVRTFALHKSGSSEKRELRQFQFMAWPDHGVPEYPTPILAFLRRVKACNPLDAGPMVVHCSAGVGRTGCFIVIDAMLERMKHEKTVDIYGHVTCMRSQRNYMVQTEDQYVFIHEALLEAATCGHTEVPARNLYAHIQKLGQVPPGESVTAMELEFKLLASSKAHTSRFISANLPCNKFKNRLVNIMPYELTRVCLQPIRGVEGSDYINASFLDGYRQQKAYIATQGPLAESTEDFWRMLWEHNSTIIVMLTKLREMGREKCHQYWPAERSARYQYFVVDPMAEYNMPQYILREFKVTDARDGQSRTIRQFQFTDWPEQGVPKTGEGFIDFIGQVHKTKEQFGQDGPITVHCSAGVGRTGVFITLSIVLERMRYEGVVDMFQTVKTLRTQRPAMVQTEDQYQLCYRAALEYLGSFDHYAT

On to `O=C(O)CN1C(=O)/C(=C/c2cn(-c3ccccc3)nc2-c2ccc3ccccc3c2)SC1=S`, for which the IC50 in experiment [1] is 20.9 µM; in experiment [3], 24.5 µM; in experiment [4], 11.3 µM; in [5], 7.91 µM; in experiment [6], 4.78 µM. Also, the inhibition entry in experiment [2] was “inactive”. The Ratio IC50 in the experiment listed under Homo sapiens lay in the range of 2 to 9.

Compound `O=C(O)[C@@H](Cc1ccccc1)N1C(=O)/C(=C/c2cn(-c3ccccc3)nc2-c2ccccc2Cl)SC1=S` came in with a concentration for half-maximal inhibition (IC50) in experiment [6] of 4.89 µM.

On to `COc1cccc(-c2nn(-c3ccccc3)cc2/C=C2\SC(=S)N([C@H](Cc3ccccc3)C(=O)O)C2=O)c1`, for which the IC50 in [6] was 4.95 µM.

Consider `O=C(O)CCCCCN1C(=O)/C(=C/c2cn(-c3ccccc3)nc2-c2ccc(Cl)cc2Cl)SC1=S`, for which the inhibition entry in [7], in experiment [8] and in experiment [2] was “inactive” each time. Further, in the experiment listed under Homo sapiens, the Ratio IC50 is 2 to 9. Moreover, the IC50 in experiment [4] is 10.9 µM; in experiment [5], 5.63 µM; in experiment [6] it was 1.35 µM.

With `O=C(O)[C@@H](Cc1ccccc1)N1C(=O)/C(=C/c2cn(-c3ccccc3)nc2-c2ccc(Cl)cc2)SC1=S`, in [6], inhibition was half-maximal at 2.1 µM (IC50).

With `O=C(O)[C@@H](Cc1ccccc1)N1C(=O)/C(=C/c2cn(-c3ccccc3)nc2-c2ccc3ccccc3c2)SC1=S`, the inhibition result in experiment [7], in [8] and in experiment [2] was “inactive” throughout. Moreover, the Ki in [9] worked out at 0.7 µM. Also, the TDI result in [10] was “inactive”. The Ratio IC50 in the experiment listed under Homo sapiens was 2 to 9. For the same compound, the IC50 in experiment [4] stood at 6.12 µM; in experiment [5], 4.61 µM; in experiment [6], 1.81 µM.

Take `Cc1ccc(-c2nn(-c3ccccc3)cc2/C=C2\SC(=S)N([C@H](Cc3ccccc3)C(=O)O)C2=O)cc1`: inhibition in [6] was half-maximal at 2.05 µM (IC50).

`O=C(O)CCN1C(=O)/C(=C/c2cn(-c3ccccc3)nc2-c2ccc(Cl)cc2)SC1=S`: 6.58 µM corresponded to half-maximal inhibition in [6] (IC50). Compared with the last compound, the IC50 is about 3.2-fold higher.

Regarding `O=C(O)CCN1C(=O)/C(=C/c2cn(-c3ccccc3)nc2-c2ccc(Cl)cc2Cl)SC1=S`, the inhibition result in experiment [7], in [8] and in experiment [2] was “inactive” in each case. Further, in the experiment filed under Homo sapiens, the Ratio IC50 lay in the range of 2 to 9. Also, the IC50 in [4] stood at 17.1 µM; in experiment [5], 14 µM; in experiment [6], 7.93 µM.

With `O=C(O)CN1C(=O)/C(=C/c2cn(-c3ccccc3)nc2-c2cccc(Cl)c2)SC1=S`, half-maximal inhibition in experiment [6] (IC50) required 13.2 µM.

Consider `COc1ccccc1-c1nn(-c2ccccc2)cc1/C=C1\SC(=S)N(CC(=O)O)C1=O`, for which the IC50 in [6] came to 24.6 µM.

In experiment [6], `Cc1ccc(-c2nn(-c3ccccc3)cc2/C=C2\SC(=S)N(CC(=O)O)C2=O)cc1` gave an IC50 of 14.7 µM.

As to `O=C(O)CCCCCN1C(=O)/C(=C/c2cn(-c3ccccc3)nc2-c2ccc(Cl)cc2)SC1=S`, the IC50 in experiment [6] was 1.85 µM.

Compound `O=C(O)[C@@H](Cc1ccccc1)N1C(=O)/C(=C/c2cn(-c3ccccc3)nc2-c2ccc(Br)cc2)SC1=S` had an IC50 in [6] of 4.42 µM. This IC50 lies about 2.4-fold higher than the previous one.

In experiment [6], `O=C(O)CN1C(=O)/C(=C/c2cn(-c3ccccc3)nc2-c2ccc(Br)cc2)SC1=S` had an IC50 of 14.2 µM.

In experiment [6], `COc1ccc(-c2nn(-c3ccccc3)cc2/C=C2\SC(=S)N([C@H](Cc3ccccc3)C(=O)O)C2=O)cc1` registered an IC50 of 7.09 µM.

In experiment [6], `O=C(O)CN1C(=O)/C(=C/c2cn(-c3ccccc3)nc2-c2ccc([N+](=O)[O-])cc2)SC1=S` registered an IC50 of 9.24 µM.

Regarding `O=C(O)CCCN1C(=O)/C(=C/c2cn(-c3ccccc3)nc2-c2ccc(Cl)cc2)SC1=S`, in [6], the IC50 came to 2.27 µM.

In turn, `O=C(O)[C@@H](Cc1ccccc1)N1C(=O)/C(=C/c2cn(-c3ccccc3)nc2-c2cccc(Br)c2)SC1=S` yielded an IC50 in experiment [6] of 2.76 µM.

Consider `O=C(O)CCCCN1C(=O)/C(=C/c2cn(-c3ccccc3)nc2-c2ccc(Cl)cc2)SC1=S`, for which, in experiment [6], the IC50 came to 2.2 µM.

With `O=C(O)[C@@H](Cc1ccccc1)N1C(=O)/C(=C/c2cn(-c3ccccc3)nc2-c2ccccc2)SC1=S`, the IC50 in experiment [6] came out at 6.37 µM.

`O=C(O)CN1C(=O)/C(=C/c2cn(-c3ccccc3)nc2-c2cccc(Br)c2)SC1=S` displayed an IC50 in experiment [6] of 12.1 µM.

Take `O=C(O)CCCN1C(=O)/C(=C/c2cn(-c3ccccc3)nc2-c2ccc(Cl)cc2Cl)SC1=S`: the inhibition entry in experiment [7], in experiment [8] and in experiment [2] was “inactive” each time. Besides, the Ratio IC50 in the experiment filed under Homo sapiens was in the range of 2 to 9. The IC50 in experiment [4] was 13.8 µM; in [5], 9.18 µM; in [6] it was 3.66 µM.

For the compound `COc1ccccc1-c1nn(-c2ccccc2)cc1/C=C1\SC(=S)N([C@H](Cc2ccccc2)C(=O)O)C1=O`, the IC50 in experiment [6] amounted to 6.3 µM.

With `O=C(O)[C@@H](Cc1ccccc1)N1C(=O)/C(=C/c2cn(-c3ccccc3)nc2-c2ccc([N+](=O)[O-])cc2)SC1=S`, it took 3.57 µM to reach half-maximal inhibition in experiment [6] (IC50).

Consider `O=C(O)[C@@H](Cc1ccccc1)N1C(=O)/C(=C/c2cn(-c3ccccc3)nc2-c2ccc(Cl)cc2Cl)SC1=S`, for which the IC50 in [1] amounted to 16.7 µM; in experiment [3] it was 16.8 µM; in [4] it was 13.7 µM; in experiment [5], 12.7 µM; in [6] it was 3.56 µM. In addition, the inhibition entry in experiment [2] was “inactive”. Also, the Ratio IC50 in the experiment listed under Homo sapiens lay within 2 to 9.
